Experiments:
[1] = tested on: Human immunodeficiency virus 1; experiment: Antiviral activity against wild type HIV-1 NL4-3 infected in human MT4 cells assessed as inhibition of virus-induced cytopathic effect by MTT method; type: functional, organism-based; conditions: Human immunodeficiency virus 1, NL4-3, MT4
Method in brief: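 MT-4 lymphoid cells infected with wild-type HIV-1 NL4-3 while exposed to a range of drug concentrations. Viable cells counted by tetrazolium (MTT) colorimetry at day 5 post-infection. Means of at least two experiments.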

[2] = tested on: Human immunodeficiency virus 1; experiment: Antiviral activity against HIV-1 harboring NNTRI-resistant reverse transcriptase K103N mutant infected in human MT4 cells assessed as inhibition of virus-induced cytopathic effect by MTT method; type: functional, organism-based; conditions: Human immunodeficiency virus 1, MT4
[3] = tested on: Human immunodeficiency virus 1; experiment: Antiviral activity against HIV-1 harboring NNTRI-resistant reverse transcriptase Y188L mutant infected in human MT4 cells assessed as inhibition of virus-induced cytopathic effect by MTT method; type: functional, organism-based; conditions: Human immunodeficiency virus 1, MT4
Method in brief: (§1)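 MT-4 lymphoid cells infected with HIV-1 carrying RT K103N, Y181C or Y188L, with a range of drug concentrations present. Viable cells counted by MTT colorimetric assay at day 5 post-infection. […] Highest concentration tested was limited by precipitation in culture medium. Means of at least two experiments.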

[4] = Selectivity index, ratio of CC50 for human MT4 cells to EC50 for wild type HIV-1 NL4-3 infected in human MT4 cells; type: toxicity, cell-based; conditions: read-out: Ratio CC50/EC50
Method in brief: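 Ratio of CC50 to EC50, both from MTT readings in MT-4 cells at day 5. CC50 was taken in mock-infected cells and EC50 in cells infected with wild-type NL4-3. Values are means of at least two experiments.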

[5] = tested on: Human immunodeficiency virus 1; experiment: Fold resistance, ratio of EC50 for HIV-1 harboring NNTRI-resistant reverse transcriptase Y181C mutant infected in human MT4 cells to EC50 for wild type HIV-1 NL4-3 infected in human MT4 cells; type: functional
Method in brief: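 MT-4 cells infected with HIV-1 mutant (K103N or Y181C) or wild-type NL4-3, with drug present. […] Fold resistance is the mutant EC50 divided by the wild-type NL4-3 EC50. EC50 values are means of at least two experiments.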

[6] = tested on: Human immunodeficiency virus 1; experiment: Fold resistance, ratio of EC50 for HIV-1 harboring NNTRI-resistant reverse transcriptase K103N mutant infected in human MT4 cells to EC50 for wild type HIV-1 NL4-3 infected in human MT4 cells; type: functional
[7] = Cytotoxicity against human MT4 cells assessed as induction of cell death by MTT method; type: cell-based
Method in brief: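 Mock-infected MT-4 cells exposed to a range of drug concentrations. Viability read by MTT colorimetry at day 5. […] Top concentration was limited where compound precipitated in the culture medium. Means of at least two experiments.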

[8] = tested on: Human immunodeficiency virus 1; experiment: Antiviral activity against HIV-1 harboring NNTRI-resistant reverse transcriptase Y181C mutant infected in human MT4 cells assessed as inhibition of virus-induced cytopathic effect by MTT method; type: functional, organism-based; conditions: Human immunodeficiency virus 1, MT4; method in brief: as §1
[9] = tested on: Human immunodeficiency virus type 1 reverse transcriptase (Human immunodeficiency virus 1), Q72547 [K103N]
[10] = biological target: Human immunodeficiency virus type 1 reverse transcriptase (Human immunodeficiency virus 1) (UniProt Q72547)
[11] = tested on: Human immunodeficiency virus type 1 reverse transcriptase (Human immunodeficiency virus 1), Q72547 [L100I]

Row | Structure (SMILES) | EC50 [1] [µM] | EC50 [2] [µM] | EC50 [3] [µM] | selectivity ratio [4] | Ratio EC50 [5] | Ratio EC50 [6] | CC50 [7] [µM] | EC50 [8] [µM] | ID50 [9] [µM] | ID50 [10] [µM] | ID50 [11] [µM]
1 | CC(C)Sc1nc(Cc2c(F)cccc2Cl)cc(=O)[nH]1 | 0.38 | 39.2 | > 80 | > 210 | 47 | 103 | > 80 | 17.8 | – | – | –
2 | CCCCSc1nc(O)c(C)c(C(C)c2c(F)cccc2F)n1 (racemic) | 0.05 | > 3 | > 3 | > 60 | – | – | > 3 | > 3 | 0.45 | 0.003 | 0.23
3 | Cc1c(Cc2c(F)cccc2Cl)nc(SC(C)C)[nH]c1=O | 0.12 | 10.6 | > 76 | > 633 | 70 | 88 | > 76 | 8.4 | – | – | –
4 | Cc1c(Cc2c(F)cccc2Cl)nc(SC2CCCC2)[nH]c1=O | 0.18 | > 71 | > 71 | > 394 | – | – | > 71 | > 71 | – | – | –
5 | CCC(C)Sc1nc(Cc2c(F)cccc2Cl)cc(=O)[nH]1 (stereo unspecified) | 0.16 | 25.2 | > 76 | > 475 | 52 | 157 | > 76 | 8.3 | – | – | –
6 | CCCSc1nc(Cc2c(F)cccc2Cl)cc(=O)[nH]1 | 0.26 | 18.8 | > 80 | > 308 | 31 | 72 | > 80 | 8.2 | – | – | –
7 | CCC(c1nc(SC2CCCC2)[nH]c(=O)c1C)c1c(F)cccc1Cl (racemic) | 0.58 | > 3 | > 3 | > 5 | – | – | > 3 | > 3 | 0.34 | 0.004 | 0.068
8 | CCCCSc1nc(Cc2c(F)cccc2Cl)cc(=O)[nH]1 | 0.29 | 29.2 | > 76 | > 262 | 58 | 101 | > 76 | 16.7 | – | – | –
9 | CCc1c(C(C)c2c(F)cccc2Cl)nc(SC(C)CC)[nH]c1=O (racemic) | 0.27 | > 3 | > 3 | > 11 | – | – | > 3 | > 3 | 2.4 | 0.008 | 0.4
10 | Cc1c([C@@H](C)c2c(F)cccc2Cl)nc(SC(C)C)[nH]c1=O | 0.22 | > 36.9 | > 36.9 | – | – | – | > 36.9 | > 36.9 | – | – | –
11 | CCc1c(C(C)c2c(F)cccc2Cl)nc(SC(C)C)[nH]c1=O (racemic) | 0.96 | > 3 | > 3 | > 3 | – | – | > 3 | > 3 | 2.6 | 0.048 | 1.1
12 | CCc1c(C(C)c2c(F)cccc2F)nc(SC(C)CC)[nH]c1=O (racemic) | 0.14 | > 3 | > 3 | > 21 | – | – | > 3 | > 3 | 0.45 | 0.011 | 0.11
13 | O=c1cc(Cc2c(F)cccc2Cl)nc(SC2CCCC2)[nH]1 | 0.15 | 42.1 | > 74 | > 493 | 122 | 281 | > 74 | 18.3 | – | – | –
14 | CCCSc1nc(C(C)c2c(F)cccc2F)c(C)c(=O)[nH]1 (racemic) | 0.028 | > 3 | > 3 | > 107 | – | – | > 3 | > 3 | 0.38 | 0.001 | 0.23
15 | CCCSc1nc(C(C)c2c(F)cccc2F)c(CC)c(=O)[nH]1 (racemic) | 0.24 | > 3 | > 3 | > 12 | – | – | > 3 | > 3 | 0.43 | 0.003 | 0.27
16 | CCC(C)Sc1nc(C(CC)c2c(F)cccc2Cl)c(C)c(=O)[nH]1 (racemic) | 0.054 | > 3 | > 3 | > 56 | – | – | > 3 | > 3 | 0.45 | 0.002 | 0.12

Source: ChEMBL document CHEMBL3286172, “Exploring the role of 2-chloro-6-fluoro substitution in 2-alkylthio-6-benzyl-5-alkylpyrimidin-4(3H)-ones: effects in HIV-1-infected cells and in HIV-1 reverse transcriptase enzymes” (J Med Chem, 2014)
